The subject of data set [1] is MT4. In words: Toxicity against human MT4 cells by MTT assay. Format: cell-based. A digest of the protocol: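 Uninfected MT-4 cells (HTLV-1-carrying T4+ line) at 1.0×10^5 cells/mL in RPMI-1640/10% FBS, gentamycin, 2 mM L-glutamine, run in triplicate alongside infected cultures for 5 days at 37 °C, 5% CO2. Compounds were diluted from DMSO, final DMSO ≤0.5%. Read by MTT (1.5 h), formazan dissolved in acidic 2-propanol, A540/690. CC50 is the concentration reducing viability by 50%.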
A general note: Formazan colour is commonly taken as a measure of viable cells.

In data set [2] the test system is Human immunodeficiency virus 1. In words: Antiviral activity against HIV1 3B infected in human MT4 cells […] with HTLV1 assessed as reduction in virus induced cytopathicity measured 5 days post infection by MTT assay. Format: functional, organism-based. As to conditions: Human immunodeficiency virus 1, 3B, MT4, 120 h. In a few lines: (§1)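 MT-4 cells (HTLV-1-carrying human T cells; RPMI-1640, 10% FBS, 2 mM L-glutamine) infected with cell-free HIV-1 IIIB or HIV-2 ROD at 100 TCID50/mL for 1.5 h at 37 °C, then plated at 1.0×10^5 cells/mL with serial compound dilutions (DMSO stock, at most 0.5% DMSO final) in triplicate. Cultured 5 days at 37 °C. Virus-induced cytopathicity read by MTT. IC50 is the concentration giving 50% protection.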
Background: Cytopathic effects are the visible damage that an infection or toxin causes in cultured cells.

In data set [3] the test system is Poliovirus 3. In words: Antiviral activity against Human poliovirus 3 up to 100 ug/mL. Format: functional, organism-based.
Data set [4] concerns Coxsackievirus B3. In words: Antiviral activity against Coxsackie virus B3 up to 100 ug/mL. Format: functional, organism-based.
A short description of data set [5]: Selectivity index, ratio of CC50 for human MT4 cells to IC50 for HIV1 3B. Format: functional. A digest of the protocol:
(§2)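 Uninfected MT-4 cells (1.0×10^5 cells/mL) were cultured for 5 days at 37 °C with compound in parallel with the infected cultures. Viability was read by MTT (1.5 h with MTT, formazan dissolved in acidic 2-propanol, absorbance at 540/690 nm). CC50 is the concentration reducing viability of uninfected cells by 50%. Index = CC50/IC50 against the HIV-1 IIIB or HIV-2 ROD MT-4 assay.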

Data set [6] has as its system Coxsackievirus B1. Nature of the data set: Antiviral activity against Coxsackie virus B1 up to 100 ug/mL. Format: functional, organism-based.
In data set [7] the test system is Human immunodeficiency virus 2. In words: Antiviral activity against HIV2 ROD infected in human MT4 cells assessed as reduction in virus induced cytopathicity measured 5 days post infection by MTT assay. Format: functional, organism-based. As to conditions: Human immunodeficiency virus 2, ISOLATE ROD, MT4, 120 h. In a few lines: as §1
Data set [8] in a line: Selectivity index, ratio of CC50 for human MT4 cells to IC50 for HIV2 ROD. Format: functional. In a few lines: as §2
Data set [9] has as its system Influenza B virus. Nature of the data set: Antiviral activity against influenza B virus Panama up to 100 ug/mL. Format: functional, organism-based.
The test system of data set [10] is Influenza A virus. In words: Antiviral activity against Influenza A virus H3N2 Johannesburg up to 100 ug/mL. Format: functional, organism-based.
In data set [11] the test system is Feline infectious peritonitis virus. Nature of the data set: Antiviral activity against Feline infectious peritonitis virus WSU up to 100 ug/mL. Format: functional.
For data set [12], the system named is Feline coronavirus. In words: Antiviral activity against Feline coronavirus WSU up to 100 ug/mL. Format: functional, organism-based.
Data set [13] deals with Influenza A virus. In words: Antiviral activity against influenza A virus H1N1 Taiwan up to 100 ug/mL. Format: functional, organism-based.
The test system of data set [14] is Human alphaherpesvirus 2. In words: Antiviral activity against HSV2. Format: functional, organism-based.

In brackets after ≈: the same amount, converted by molar mass. Activity calls are given as the source filed them. The rule behind the calls is not given here. Bounds are passed on as bounds.

The results in this text go back to ChEMBL document CHEMBL1795267, “Synthesis of enantiomerically pure D- and L-bicyclo[3.1.0]hexenyl carbanucleosides and their antiviral evaluation” (Bioorg Med Chem, 2011).

As usually defined, the CC50 is the concentration at which the toxic effect on the cells reaches its halfway point. Low values mean harm at low concentration, high ones better tolerance by the cells. Broadly, the IC50 is the concentration that inhibits the measured activity by half.

In turn, `Nc1ncnc2c1ncn2[C@H]1C=C[C@]2(CO)C[C@H]12` yielded a CC50 in data set [1] of more than 100 µg/mL. The IC50 in data set [2] is 40.5 µg/mL (≈ 166 µM). For the same compound, the inhibition result in [3], in data set [4] and in data set [6] was “inactive” throughout. Further, in [5], the “Ratio CC50/IC50” value is listed as more than 2.47.
On to `O=c1ccn([C@@H]2C=C[C@@]3(CO)C[C@@H]23)c(=O)[nH]1`, for which, in [2], the IC50 is more than 100 µg/mL. Also, the inhibition entry in data set [3], in data set [4] and in data set [6] was “inactive” in each case.
For the compound `Nc1ccn([C@@H]2C=C[C@@]3(CO)C[C@@H]23)c(=O)n1`, the CC50 in data set [1] is more than 100 µg/mL. In addition, the IC50 in data set [2] and in data set [7] was more than 100 µg/mL throughout. The inhibition result in data set [3], in [4] and in data set [6] was “inactive” each time.
With `Nc1nc(O)c2ncn([C@@H]3C=C[C@@]4(CO)C[C@@H]34)c2n1`, the half-maximal cytotoxic concentration (CC50) in data set [1] was more than 100 µg/mL. The IC50 in data set [2] and in data set [7] was more than 100 µg/mL each time. The inhibition entry in data set [3], in data set [4] and in data set [6] was “inactive” each time.
Compound `Cc1cn([C@H]2C=C[C@]3(CO)C[C@H]23)c(=O)[nH]c1=O` came in with a CC50 in [1] of 8.558 µg/mL (≈ 36.5 µM). Further, the IC50 amounted to 0.033 µg/mL (≈ 0.141 µM) in data set [2] and 0.112 µg/mL (≈ 0.478 µM) in data set [7]. Moreover, the inhibition result in data set [3], in data set [4] and in data set [6] was “inactive” throughout. Moreover, the “Ratio CC50/IC50” value in [8] is 76; in data set [5] it was 263.
`Nc1ccn([C@H]2C=C[C@]3(CO)C[C@H]23)c(=O)n1` displayed a CC50 in data set [1] of 61.8 µg/mL (≈ 282 µM). Further, the IC50 in data set [2] and in data set [7] was more than 61.8 µg/mL in each case. Besides, the inhibition result in [3], in data set [4] and in data set [6] was “inactive” each time. Also, the “Ratio CC50/IC50” value in data set [8] and in data set [5] was less than 1 each time.
For the compound `Nc1ncnc2c1ncn2[C@@H]1C=C[C@@]2(CO)C[C@@H]12`, the IC50 in [2] and in [7] was more than 100 µg/mL in each case. The inhibition result in data set [3], in data set [4] and in data set [6] was “inactive” throughout.
`O=c1nc(O)ccn1[C@H]1C=C[C@]2(CO)C[C@H]12` showed a CC50 in data set [1] of more than 100 µg/mL. Besides, the 50% inhibitory concentration (IC50) in data set [2] and in data set [7] was more than 100 µg/mL in each case. Besides, the inhibition result in data set [3], in data set [4] and in data set [6] was “inactive” throughout.
For `O=c1[nH]cnc2c1ncn2[C@H]1CC[C@@H](CO)O1` [DIDANOSINE], the CC50 in data set [1] is more than 100 µg/mL. The IC50 in data set [2] came out at 2.31 µg/mL (≈ 9.78 µM); in data set [7] it was 5.76 µg/mL (≈ 24.4 µM). For the same compound, the results for the “Ratio CC50/IC50” value in [8] and in data set [5] were more than 17.38 and more than 43.29, respectively.
For `Nc1ccn([C@H]2CC[C@@H](CO)O2)c(=O)n1` [ZALCITABINE], in that order: 10.66 µg/mL (≈ 50.5 µM), 0.043 µg/mL (≈ 0.204 µM), 0.04 µg/mL (≈ 0.189 µM), 266.7 and 248.73.
For `Cc1cn([C@@H]2C=C[C@@]3(CO)C[C@@H]23)c(=O)[nH]c1=O`, the inhibition result in data set [9], in data set [10], in data set [3], in data set [4], in data set [11] and in [12] was “inactive” throughout. Also, the inhibition result in [13] and in data set [6] was “inactive” in each case. This compound also gave a CC50 in data set [1] of more than 100 µg/mL. The half-maximal inhibitory concentration (IC50) in data set [2] was 1.18 µg/mL (≈ 5.02 µM); in [14] it was 59.2 µg/mL (≈ 253 µM); in data set [7], 2.27 µg/mL (≈ 9.69 µM). Besides, the results for the “Ratio CC50/IC50” value in [8] and in [5] were more than 44.05 and more than 85.09, respectively.
